Measurements taken from PMC11756393 (Scientific Reports, 2025).

Experiments:
[1] = tested on: macrophages (human monocytes THP-1 differentiated); experiment: MTT cytotoxicity assay on macrophages; format: cell-based; settings: SI as a marker of toxicity
Method in brief: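 THP-1 monocytes were differentiated to macrophages and grown at 37 °C, 5% CO2 in RPMI 1640 with 10% FBS. Test compound added in triplicate; untreated wells and medium with 1% DMSO served as controls. After 72 h, MTT was added for 4 h, formazan dissolved in DMSO and absorbance read at 490 nm. CC50 by probit analysis, mean ± SD; SI = CC50/amastigote IC50.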

L. tropica promastigotes = experiment: MTT assay on promastigotes; format: cell-based, Leishmania tropica; settings: for Combined effect with meglumine antimonate on promastigotes (in words): combination with MA, compared with MA monotherapy; for Inhibitory activity on promastigotes (in words): compound alone, compared with meglumine antimonate
Method in brief: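 L. tropica promastigotes grown at 24 °C in RPMI 1640 with 10% FBS, seeded at 5 × 10^5 cells/ml and left overnight. Test compound then added in triplicate for 72 h. MTT for 4 h, formazan dissolved in DMSO, absorbance read at 490 nm. IC50 from nonlinear regression against untreated control. Meglumine antimonate combinations scored by combination index and isobologram additivity line.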

Row | Structure (SMILES) | Safety for mammalian macrophages judged by SI (in words) [1] | Combined effect with meglumine antimonate on promastigotes (in words) (L. tropica promastigotes) | Inhibitory activity on promastigotes (in words) (L. tropica promastigotes)
1 | COc1ccc(C2Oc3ccccc3C=C2[N+](=O)[O-])cc1 (stereo not drawn) [Compound 4d, 2-(4-methoxyphenyl)-3-nitro-2H-chromene] | highly safe | – | –
2 | Cc1ccc(COc2cccc(C3Oc4ccccc4C=C3[N+](=O)[O-])c2)cc1 (stereo not drawn) [Compound 4k, 2-(3-((4-methylbenzyl)oxy)phenyl)-3-nitro-2H-chromene] | – | most pronounced synergistic effects | comparable to meglumine antimonate
3 | O=[N+]([O-])C1=Cc2ccccc2OC1c1cccc(OCc2ccc(Cl)cc2)c1 (stereo not drawn) [Compound 4n, 2-(3-((4-chlorobenzyl)oxy)phenyl)-3-nitro-2H-chromene] | highly safe | most pronounced synergistic effects | comparable to meglumine antimonate
4 | O=[N+]([O-])C1=Cc2ccccc2OC1c1cccc(OCc2ccc([N+](=O)[O-])cc2)c1 (stereo not drawn) [Compound 4o, 3-nitro-2-(3-((4-nitrobenzyl)oxy)phenyl)-2H-chromene] | highly safe | most pronounced synergistic effects | comparable to meglumine antimonate
